Reference: ChEMBL document CHEMBL1143985, “Aryl azoles with neuroprotective activity--parallel synthesis and attempts at target identification” (2008)
The source made the active and inactive calls. The calls are words filed in the database; no cut-off is given here.

Key:
[1] = Neuroprotective effect against NMDA-induced toxicity in Sprague-Dawley rat mixed cortical neurons assessed as LDH release at 10 uM co-treated with NMDA; format: functional, Cortical neurone
Outline: (§1)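 Mixed cortical cultures from E16 Sprague–Dawley rat neocortex, grown in Neurobasal with 5% FBS and used at 12 days in vitro. Compound added 20 min (co-treatment) or 24 h (pre-treatment) before NMDA (60 µM). MK-801 10 µM served as positive control. After 24 h, LDH release was read and normalized to the NMDA-released level. Technical replicates per sample were combined across independent experiments.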

[2] = Displacement of [3H]batrachotoxinin from sodium channel site 2 at 10 uM relative to veratridine
[3] = Neuroprotective effect against veratridine-induced toxicity in Sprague-Dawley rat pure cortical neurons assessed as XTT release at 1 uM co-treated with veratridine; format: functional, Cortical neurone
Outline: (§2)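 E16 Sprague–Dawley rat cortical cultures, either mixed (Neurobasal with 5% FBS) or pure neuronal (Neurobasal with B27), used at 12 days in vitro. Compound at 1 or 10 µM was added 20 min before veratridine (60 µM). Viability was read 24 h later by LDH release in mixed cultures and XTT in pure cultures, normalized to veratridine. Three experiments, eight replicates each.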

[4] = Neuroprotective effect against veratridine-induced toxicity in Sprague-Dawley rat pure cortical neurons assessed as XTT release at 10 uM co-treated with veratridine; format: functional, Cortical neurone; outline: as §2
[5] = Neuroprotective effect against veratridine-induced toxicity in Sprague-Dawley rat mixed cortical neurons assessed as XTT release at 10 uM pre-treated before veratridine treatment; format: functional, Cortical neurone
[6] = Neuroprotective effect against veratridine-induced toxicity in Sprague-Dawley mixed rat cortical neurons assessed as LDH release at 1 uM co-treated with veratridine
[7] = Neuroprotective effect against veratridine-induced toxicity in Sprague-Dawley mixed rat cortical neurons assessed as LDH release at 10 uM co-treated with veratridine
[8] = Neuroprotective effect against NMDA-induced toxicity in Sprague-Dawley rat mixed cortical neurons assessed as LDH release at 1 uM pretreated before NMDA treatment; format: functional, Cortical neurone; outline: as §1
[9] = Neuroprotective effect against NMDA-induced toxicity in Sprague-Dawley rat mixed cortical neurons assessed as LDH release at 10 uM pre-treated before NMDA treatment; format: functional, Cortical neurone; outline: as §1
[10] = Neuroprotective effect against NMDA-induced toxicity in Sprague-Dawley rat mixed cortical neurons assessed as LDH release at 1 uM co-treated with NMDA; format: functional, Cortical neurone; outline: as §1
Cortical neurone = test: Neuroprotective effect against NMDA-induced toxicity in Sprague-Dawley rat mixed cortical neurons assessed as LDH release at 0.1 uM co-treated with NMDA; format: functional; outline: as §1

SMILES	Activity [1]	inhibition [2]	other results
O=[N+]([O-])c1ccc(-c2cc(-c3ccccc3)n[nH]2)cc1	89%	14%	–
COc1ccc(C(=O)O[C@H]2CC[C@@]3(C)[C@@H]4CC[C@H]5[C@]6(O)C[C@H](O)[C@@]7(O)[C@@H](CN8C[C@@H](C)CC[C@H]8[C@@]7(C)O)[C@]6(O)C[C@@]53O[C@]24O)cc1OC	–	100%	–
COc1cccc(-c2cc(-c3ccccc3)n[nH]2)c1	76%	27%	–
Cn1nc(-c2ccc([N+](=O)[O-])cc2)cc1-c1ccccc1	86.3%	8%	–
COc1ccc(-c2cc(-c3ccccc3)n(C)n2)cc1	70.4%	8%	–
COc1cccc(C2CC(c3ccccc3)=NN2C(C)=O)c1 (stereo unspecified)	81%	16%	–
O=[N+]([O-])c1cccc(-c2cc(-c3ccccc3)n[nH]2)c1	75.6%	15%	Activity [3]: 80.9%; Activity [4]: 51.2%; Activity [5]: 70%; Activity [6]: 77.6%; Activity [7]: 26.6%
Cn1nc(-c2ccccc2)cc1-c1cccc(Cl)c1	65.6%	15%	–
CC(=O)N1N=C(c2ccc([N+](=O)[O-])cc2)CC1c1ccccc1 (stereo unspecified)	85.5%	17%	–
CC(=O)N1N=C(c2ccccc2)CC1c1cccc(Cl)c1 (stereo unspecified)	86.4%	27%	–
COc1ccccc1-c1cnn(-c2ccccc2)c1	80.3%	–	Activity [2]: inactive
Cn1nc(-c2ccccc2)cc1-c1ccc2[nH]ccc2c1	67.1%	41%	Activity [8]: 90.2%; Activity [9]: 86%; Activity [10]: 80.3%; Activity (Cortical neurone): inactive; Activity [3]: 82.7%; Activity [4]: 56.8%; Activity [5]: 40%; Activity [6]: 87.9%; Activity [7]: 63.2%
Cn1nc(-c2ccc(Cl)cc2)cc1-c1ccccc1	87.3%	13%	–
COc1ccc(-c2cc(-c3ccccc3)n[nH]2)cc1	67.2%	30%	Activity [8]: 91.1%; Activity [9]: 95%; Activity [10]: 81.7%; Activity [3]: 70.4%; Activity [4]: 64.9%; Activity [5]: 50%; Activity [6]: 80.9%; Activity [7]: 49.2%
COc1cccc(-c2cc(-c3ccccc3)nn2C)c1	78.3%	12%	–
Cn1nc(-c2ccc(C(=O)O)cc2)cc1-c1ccc(C(C)(C)C)cc1	61.1%	–	Activity [2]: inactive
Cn1nc(-c2ccccc2)cc1-c1c[nH]c2ccccc12	76.7%	14%	–
Clc1ccc(-c2cc(-c3ccccc3)n[nH]2)cc1	66.1%	16%	Activity [3]: 75%; Activity [4]: 56.5%; Activity [5]: 70%; Activity [6]: 74.1%; Activity [7]: 24.2%
Clc1cccc(-c2cc(-c3ccccc3)n[nH]2)c1	96.4%	21%	–
Cn1nc(-c2ccccc2)cc1-c1cccc([N+](=O)[O-])c1	85.5%	4%	–
